This note sets out measurements from ChEMBL document CHEMBL4052710 (Bioorg Med Chem Lett, 2017).

Data set [1] has as its system T47D. The data set is described as follows: Induction of apoptosis in human T47D cells assessed as viable cells level at 1 uM incubated for 48 hrs by annexin V-FITC and propidium iodide staining based flow cytometry (reference value: 96%). The format is functional. (A flow cytometer gives signals particle by particle.)
Data set [2] deals with T47D. The data set is described as follows: Induction of cell cycle arrest in human T47D cells assessed as increase in G2 phase accumulation at 0.1 to 1 uM incubated for 24 hrs by flow cytometry. The class given is functional, cell-based. Summed up:
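Cells were treated for 24 h with compound at 0.1, 0.5 and 1 µM, with LEE011 or vehicle (DMSO) alongside. Cell-cycle phase distribution was then determined by flow cytometry.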

The subject of the next data set is Mus musculus. Nature of the data set: Toxicity in mouse 4T1 cells xenografted BALB/C mouse assessed as induction of body weight loss at 50 to 150 mg/kg/day, ip dosed for 21 consecutive days. The format is organism-based. To be noted: in vivo. The method in brief:
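Tumor cells were implanted orthotopically into the mammary fat pads of female BALB/c mice aged 6-8 weeks. Once tumors averaged 100 mm3, mice received daily IP injections of 50, 100 or 150 mg/kg/day, or solvent control, for 21 consecutive days. Body weight was tracked and reported as mean with SD.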

Data set [3] has as its system T47D. The data set is described as follows: Induction of apoptosis in human T47D cells assessed as late apoptotic cells level at 0.25 uM incubated for 48 hrs by annexin V-FITC and propidium iodide staining based flow cytometry (reference value: 0.48%). The class given is functional.
Data set [4] relates to T47D. Nature of the data set: Growth inhibition of human T47D cells incubated for 72 hrs by CCK8 assay. The class given is functional, cell-based.
The next data set deals with A549. Nature of the data set: Growth inhibition of human A549 cells incubated for 72 hrs by CCK8 assay. The class given is functional, cell-based. Conditions: A549, 72 h. A general note: Formazan colour is commonly taken as a measure of viable cells.
The target in data set [5] is CDK6/cyclin D3 (Homo sapiens) (UniProt P30281+Q00534). Nature of the data set: Inhibition of human CDK6/CyclinD3 at 1 uM by enzymatic radiometric assay. The format is protein-complex assay.
Another data set relates to NCI-H1299. Nature of the data set: Growth inhibition of human H1299 cells incubated for 72 hrs at 10 uM by CCK8 assay. The format is functional. To be noted: NCI-H1299, 72 h, read-out: GI. The method in brief:
(§1)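 CCK8 viability assay on a panel of human cancer cell lines, with an initial screen at fixed concentrations of 1 µM and 10 µM.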

Data set [6] concerns T47D. Nature of the data set: Growth inhibition of human T47D cells incubated for 72 hrs at 1 uM by CCK8 assay. The class given is functional. To be noted: read-out: GI. The method in brief: as §1
Data set [7] has as its system T47D. The data set is described as follows: Induction of apoptosis in human T47D cells assessed as late apoptotic cells level at 5 uM incubated for 48 hrs by annexin V-FITC and propidium iodide staining based flow cytometry (reference value: 0.48%). The format is functional.
The subject of data set [8] is T47D. Nature of the data set: Induction of apoptosis in human T47D cells assessed as necrotic cells level at 5 uM incubated for 48 hrs by annexin V-FITC and propidium iodide staining based flow cytometry (reference value: 2.79%). The class given is functional.
Data set [9] relates to T47D. Nature of the data set: Induction of apoptosis in human T47D cells assessed as necrotic cells level at 0.5 uM incubated for 48 hrs by annexin V-FITC and propidium iodide staining based flow cytometry (reference value: 2.79%). The format is functional.
The target of the next data set is CDK4/Cyclin D3 (Homo sapiens, UniProt P11802). Nature of the data set: Inhibition of human CDK4/CyclinD3 by enzymatic radiometric assay. The format is protein-complex assay. The method in brief:
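CDK4 activity measured with the Eurofins KinaseProfiler. IC50 and inhibition values are means of two independent experiments.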

The test system of another data set is HeLa. The data set is described as follows: Growth inhibition of human HeLa cells incubated for 72 hrs at 1 uM by CCK8 assay. The format is functional. Conditions: read-out: GI. Summed up:
as §1

Data set [10] deals with CDK12/Cyclin K (Homo sapiens) (UniProt O75909+Q9NYV4). The data set is described as follows: Inhibition of human CDK12/CyclinK at 1 uM by enzymatic radiometric assay. The class given is protein-complex assay. Summed up:
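Kinase panel run through the Eurofins KinaseProfiler, with compound at a fixed 1 µM. Values are means of two independent experiments.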

Another data set has as its system MCF7. The data set is described as follows: Growth inhibition of human MCF7 cells incubated for 72 hrs by CCK8 assay. The format is functional, cell-based. Conditions: MCF7, 72 h.
In data set [11] the test system is T47D. The data set is described as follows: Induction of apoptosis in human T47D cells assessed as viable cells level at 0.25 uM incubated for 48 hrs by annexin V-FITC and propidium iodide staining based flow cytometry (reference value: 96%). The format is functional.
Another data set relates to 4T1. Nature of the data set: Antitumor activity against mouse 4T1 cells xenografted in BALB/C mouse assessed as inhibition of tumor growth at 50 to 150 mg/kg/day, ip dosed for 21 consecutive days. The format is functional, organism-based. Summed up:
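Cells implanted orthotopically into mammary fat pads of female BALB/c mice aged 6-8 weeks. Dosing began once tumours averaged 100 mm3: daily IP injection at 50, 100 or 150 mg/kg/day for 21 consecutive days, with a solvent control group. Tumour volume and body weight were followed, given as mean ± SD.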

For data set [12], the system named is T47D. Nature of the data set: Induction of apoptosis in human T47D cells assessed as late apoptotic cells level at 0.5 uM incubated for 48 hrs by annexin V-FITC and propidium iodide staining based flow cytometry (reference value: 0.48%). The format is functional.
A further data set deals with OVCAR-5. Nature of the data set: Growth inhibition of human OVCAR5 cells incubated for 72 hrs at 10 uM by CCK8 assay. Conditions: OVCAR-5, 72 h, read-out: GI. The class given is functional. Summed up:
as §1

The structures appear in SMILES notation. Calls of active or inactive are those of the source. No cut-off for these calls is given here.

CDK4/Cyclin D3, sequence (P11802 whole entry): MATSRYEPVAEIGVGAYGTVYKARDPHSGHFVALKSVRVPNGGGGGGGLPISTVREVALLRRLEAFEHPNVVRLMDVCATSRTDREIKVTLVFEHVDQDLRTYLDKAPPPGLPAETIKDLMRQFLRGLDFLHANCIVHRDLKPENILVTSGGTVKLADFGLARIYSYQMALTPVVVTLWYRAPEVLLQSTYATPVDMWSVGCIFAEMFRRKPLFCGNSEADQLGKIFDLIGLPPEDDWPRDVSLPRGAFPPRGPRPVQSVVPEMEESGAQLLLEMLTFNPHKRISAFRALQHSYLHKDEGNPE
CDK4/Cyclin D3, sequence (P30281 whole entry, further chain): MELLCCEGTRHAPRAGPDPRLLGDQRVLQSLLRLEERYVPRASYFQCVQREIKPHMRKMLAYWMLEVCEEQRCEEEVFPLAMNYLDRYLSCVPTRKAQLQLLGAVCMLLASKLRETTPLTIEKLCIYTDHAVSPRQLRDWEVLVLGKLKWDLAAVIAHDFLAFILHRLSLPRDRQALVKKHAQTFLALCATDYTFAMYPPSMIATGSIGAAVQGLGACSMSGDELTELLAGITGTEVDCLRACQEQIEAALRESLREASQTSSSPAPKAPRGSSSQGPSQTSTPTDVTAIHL
CDK12/Cyclin K (Homo sapiens), sequence (O75909 whole entry, looked up): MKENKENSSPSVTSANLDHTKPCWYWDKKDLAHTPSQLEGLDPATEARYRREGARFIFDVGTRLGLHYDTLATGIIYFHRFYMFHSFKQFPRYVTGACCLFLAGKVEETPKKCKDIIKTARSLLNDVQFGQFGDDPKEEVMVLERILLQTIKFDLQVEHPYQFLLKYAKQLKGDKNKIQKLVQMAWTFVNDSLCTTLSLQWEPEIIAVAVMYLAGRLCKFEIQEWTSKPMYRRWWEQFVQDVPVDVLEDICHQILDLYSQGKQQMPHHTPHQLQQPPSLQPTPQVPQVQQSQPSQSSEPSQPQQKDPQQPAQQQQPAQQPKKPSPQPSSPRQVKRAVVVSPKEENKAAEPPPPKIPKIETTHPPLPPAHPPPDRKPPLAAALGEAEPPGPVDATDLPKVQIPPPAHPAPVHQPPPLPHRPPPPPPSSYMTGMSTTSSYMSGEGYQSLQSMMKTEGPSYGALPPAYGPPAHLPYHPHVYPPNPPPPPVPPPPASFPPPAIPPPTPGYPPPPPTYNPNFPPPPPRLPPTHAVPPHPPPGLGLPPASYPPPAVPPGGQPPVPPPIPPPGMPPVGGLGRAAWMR
CDK12/Cyclin K (Homo sapiens), sequence (Q9NYV4 whole entry, looked up): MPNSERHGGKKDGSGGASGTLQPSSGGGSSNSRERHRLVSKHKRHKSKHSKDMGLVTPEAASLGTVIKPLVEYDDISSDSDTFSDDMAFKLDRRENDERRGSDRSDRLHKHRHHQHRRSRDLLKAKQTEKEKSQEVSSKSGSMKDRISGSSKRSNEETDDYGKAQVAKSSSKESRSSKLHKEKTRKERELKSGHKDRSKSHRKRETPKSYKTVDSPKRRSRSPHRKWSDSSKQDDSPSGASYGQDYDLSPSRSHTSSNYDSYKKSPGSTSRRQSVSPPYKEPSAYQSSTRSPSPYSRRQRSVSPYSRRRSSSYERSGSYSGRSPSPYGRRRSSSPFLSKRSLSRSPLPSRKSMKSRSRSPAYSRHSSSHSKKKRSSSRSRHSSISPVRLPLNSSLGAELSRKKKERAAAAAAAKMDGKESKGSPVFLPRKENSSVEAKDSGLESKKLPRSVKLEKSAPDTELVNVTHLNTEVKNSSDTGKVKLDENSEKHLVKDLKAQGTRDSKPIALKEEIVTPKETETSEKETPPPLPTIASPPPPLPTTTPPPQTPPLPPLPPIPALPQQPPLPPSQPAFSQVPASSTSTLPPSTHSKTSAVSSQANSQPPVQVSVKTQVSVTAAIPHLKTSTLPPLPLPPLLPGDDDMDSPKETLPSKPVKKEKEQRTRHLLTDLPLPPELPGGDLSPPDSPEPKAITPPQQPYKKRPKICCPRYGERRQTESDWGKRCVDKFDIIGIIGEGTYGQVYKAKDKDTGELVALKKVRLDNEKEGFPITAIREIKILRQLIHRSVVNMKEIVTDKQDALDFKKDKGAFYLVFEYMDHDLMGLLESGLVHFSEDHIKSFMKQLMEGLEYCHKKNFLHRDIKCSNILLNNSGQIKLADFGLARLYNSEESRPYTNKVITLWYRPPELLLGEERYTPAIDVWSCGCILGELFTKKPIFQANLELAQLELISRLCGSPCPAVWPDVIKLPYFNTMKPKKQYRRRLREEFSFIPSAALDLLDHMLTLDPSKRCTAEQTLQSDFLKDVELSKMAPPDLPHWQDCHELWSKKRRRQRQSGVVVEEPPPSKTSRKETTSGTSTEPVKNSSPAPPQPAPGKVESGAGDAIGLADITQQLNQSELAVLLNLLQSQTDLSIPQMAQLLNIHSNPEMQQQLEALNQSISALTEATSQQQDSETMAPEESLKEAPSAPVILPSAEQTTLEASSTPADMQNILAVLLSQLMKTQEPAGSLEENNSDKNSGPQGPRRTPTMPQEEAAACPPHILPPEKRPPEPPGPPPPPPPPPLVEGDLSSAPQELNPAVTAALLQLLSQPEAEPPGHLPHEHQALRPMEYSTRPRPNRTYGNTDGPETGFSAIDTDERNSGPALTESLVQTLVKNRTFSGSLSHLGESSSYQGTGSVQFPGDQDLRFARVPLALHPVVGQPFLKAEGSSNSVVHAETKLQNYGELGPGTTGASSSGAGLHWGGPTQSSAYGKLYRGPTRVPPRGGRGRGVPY

Take `CN(C)C(=O)c1cc2cnc(Nc3ccc(NC(=O)C4(C(=O)Nc5ccc(F)cc5)CC4)cc3)nc2n1C1CCCC1`: the Activity in the data set with T47D [1] is reported as 90.5%; with Mus musculus, “Non-Toxic”; with T47D [3] it was 3.28%; in the data set on T47D [7] it was 5.29%; with T47D [8] it was 2.23%; with T47D [9] it was 2.69%. In addition, the Activity in the data set with T47D [11] worked out at 94.2%; in the data set with T47D [12], 3.58%. Further, the result in the data set on T47D [2] was Active. Besides, the IC50 (usually the midpoint of a concentration-inhibition curve) with T47D [4] stood at 358 nM; in the data set with A549, 456 nM; on CDK4/Cyclin D3, 142 nM; in the data set with MCF7, 338 nM. The inhibition (usually the change of the read-out against control, counted positive when it falls) in [5] is 71%; in data set [10], 24%. The inhibition of growth at 10 µM with NCI-H1299 amounted to 90.8%; in the data set on OVCAR-5, 79.7%. The values for the inhibition of growth at 1 µM in the data set on T47D [6] and in the data set on HeLa were 74.7% and 49.8%, respectively. Further, the TGI entry in the data set on 4T1 is “Dose-dependent effect”.
